# Assay results collected from several papers.
# Each line is one published result; the experiments were not run side by side.
# BRAF V600E: Serine/threonine-protein kinase B-raf (BRAF, Homo sapiens, UniProt P15056, V600E)
# PADI2: Protein-arginine deiminase type-2 (PADI2, Homo sapiens, UniProt Q9Y2J8)
# SMARCA2: SWI/SNF-related matrix-associated actin-dependent regulator of chromatin subfamily A member 2 (SMARCA2, Homo sapiens, UniProt P51531)
# DRD2: D(2) dopamine receptor (DRD2, Homo sapiens, UniProt P14416)
# Map2k4: Dual specificity mitogen-activated protein kinase kinase 4 (Map2k4, Mus musculus, UniProt P47809)
# BPTF: Nucleosome-remodeling factor subunit BPTF (BPTF, Homo sapiens, UniProt Q12830)
Structure (SMILES),target,assay,test system,setting,endpoint,value
Cc1ccc(C(CS(=O)(=O)c2ccccc2)=NN=C2N=C(c3ccc(C)cc3)CS2)cc1,BRAF V600E,"enzyme activity, inhibitor, ATP luminescence",,0.1 µM,inhibition,43%
N=C(CCl)NCCC[C@H](NC(=O)c1ccccc1C(=O)O)c1nn[nH]n1,PADI2,"enzyme activity, inhibitor",,,kinact/KI,162 M⁻¹ s⁻¹
Cc1ccc(C(=O)Nc2ccc(CN3CCN(C)CC3)c(C(F)(F)F)c2)cc1C#Cc1cnc2cccnn12,"Microtubule-associated serine/threonine-protein kinase 1 (MAST1, Homo sapiens, UniProt Q9Y2H9)","enzyme activity, inhibitor",,23.5 nM,remaining activity,95%
CCC(/C=C1\CCCn2c1nc(=O)c1c(Cl)cccc12)CC,SMARCA2,"thermal stability, DSF",,100 µM,ΔTm,0.48 °C
COc1ccc(S(N)(=O)=O)cc1C(=O)NCCCN1CCN(c2ccccc2OC)CC1,DRD2,"enzyme activity, inhibitor",,10 µM,inhibition,62.4%
CN(C)/C=C1\CCCn2c1nc(=O)c1c(Cl)cccc12,SMARCA2,"thermal stability, DSF",,100 µM,ΔTm,0.49 °C
Cc1ccc(NC(=O)c2ccc(C)c(C(F)(F)F)c2)cc1C#Cc1nn(C2CCC(O)CC2)c2ncnc(N)c12 (stereo not drawn),Map2k4,cell-free assay,,10 µM,remaining signal,49%
Oc1ccc(-c2nc(-c3ccncc3)c(-c3ccc(F)cc3)[nH]2)cc1,SMARCA2,"thermal stability, DSF",,10 µM,ΔTm,0.56 °C
CC(C)(C)c1nc(-c2cccc(NS(=O)(=O)c3c(F)cccc3F)c2F)c(-c2ccnc(N)n2)s1,BRAF V600E,"enzyme activity, inhibitor, ATP luminescence",,10 nM,inhibition,34%
NCCCC[C@H](NC(=O)[C@@H]1CCCN1C(=O)[C@@H]1CSSC[C@H](N)C(=O)N[C@@H](Cc2ccc(O)cc2)C(=O)N[C@@H](Cc2ccccc2)C(=O)N[C@@H](CCC(N)=O)C(=O)N[C@@H](CC(N)=O)C(=O)N1)C(=O)NCC(N)=O,"Vasopressin V2 receptor (AVPR2, Homo sapiens, UniProt P30518)","cAMP, agonist, TR-FRET",CHO-K1,,Emax,~100%
CC(=O)N[C@H]1CSSC[C@@H](C(=O)N[C@H](Cc2c[nH]c3ccccc23)C(N)=O)NC(=O)[C@@H](Cc2ccccc2)NC(=O)[C@H](CCCNC(=N)N)NC1=O,"Melanocortin receptor 3 (MC3R, Homo sapiens, UniProt P41968)","cAMP, agonist",HEK293,3 min,Emax,0%
Cc1ccc(C(CS(=O)(=O)c2ccccc2)=NNc2nc(C)c(N=Nc3ccccc3)s2)cc1,BRAF V600E,"enzyme activity, inhibitor, ATP luminescence",,10 nM,inhibition,26%
Cc1cnc(Nc2ccc(OCCN3CCCC3)cc2)nc1Nc1cccc(S(=O)(=O)NC(C)(C)C)c1,BPTF,"thermal stability, DSF",,10 µM,ΔTm,0.8 °C
CC(C)(C)n1nnc([C@H](CCCNC(=N)CCl)NC(=O)c2ccccc2C(=O)O)n1,PADI2,"enzyme activity, inhibitor",,,kinact/KI,1000 M⁻¹ s⁻¹
CCC(CC)C1CC12CCn1c2nc(=O)c2c(Cl)cccc21 (stereo not drawn),SMARCA2,"thermal stability, DSF",,100 µM,ΔTm,1.4 °C
NS(=O)(=O)c1ccc(Nc2nc(-c3ccc(F)cc3)c3ccccc3n2)cc1,SMARCA2,"binding, competition with immobilised ligand",,1 µM,remaining binding,74%
C[S+]([O-])c1ccc(-c2nc(-c3ccncc3)c(-c3ccc(F)cc3)[nH]2)cc1 (stereo not drawn),BPTF,"thermal stability, DSF",,10 µM,ΔTm,0.89 °C
CCC(/C=C1\CCn2c1nc(=O)c1cc(OC)ccc12)CC,SMARCA2,"thermal stability, DSF",,100 µM,ΔTm,0.14 °C
N=C(CF)NCCC[C@H](NC(=O)c1ccccc1C(=O)O)c1nn[nH]n1,PADI2,"enzyme activity, inhibitor",,,kinact/KI,42.5 M⁻¹ s⁻¹
Cc1cnc(NC2CCOCC2)nc1-n1cnc(C(=O)NC(CN)c2cc(F)cc(Cl)c2)c1 (stereo not drawn),Map2k4,"enzyme activity, inhibitor, radiometric",,1 µM,remaining activity,63%
Cc1ccc(C(CS(=O)(=O)c2ccccc2)=NNc2nc(C)c(N=Nc3cccc(C)c3)s2)cc1,BRAF V600E,"enzyme activity, inhibitor, ATP luminescence",,1 µM,inhibition,81%
N=C(CCl)NCCC[C@H](NC(=O)c1ccccc1)c1nn[nH]n1,PADI2,"enzyme activity, inhibitor",,,kinact/KI,14.5 M⁻¹ s⁻¹
COc1cc(CNCCc2c[nH]c3ccccc23)cc(Cl)c1OCC(N)=O,DRD2,"enzyme activity, inhibitor",,10 µM,inhibition,30.3%
N=C(CF)NCCC[C@H](NC(=O)c1ccccc1)c1nn[nH]n1,PADI2,"enzyme activity, inhibitor",,,kinact/KI,6.42 M⁻¹ s⁻¹
CCCOc1ccc(OC)c(F)c1C(=O)c1ccc(C(=O)N[C@@H]2CNC[C@H]2NC(=O)c2ccc3[nH]ncc3c2)cc1,Map2k4,"enzyme activity, inhibitor",,10 µM,remaining activity,120%
CCC(CC)CC1CCn2c1nc(=O)c1c(Cl)cccc12 (racemic),SMARCA2,"thermal stability, DSF",,100 µM,ΔTm,1.33 °C
Nc1ncnc2occ(-c3ccc(NC(=O)Nc4cc(C(F)(F)F)ccc4F)cc3)c12,"Mitogen-activated protein kinase 4 (MAPK4, Homo sapiens, UniProt P31152)","cell-free assay, inhibitor",,20 µM,remaining signal,100%
CC(C)(C)C/C=C1\CCn2c1nc(=O)c1c(Cl)cccc12,SMARCA2,"thermal stability, DSF",,100 µM,ΔTm,1.61 °C
CC1(c2ccccc2)COCC(N)=N1 (stereo not drawn),"Beta-secretase 1 (BACE1, Homo sapiens, UniProt P56817)","thermal stability, DSF",,"2.1 mM, pH 5.4",ΔTm,2.78 °C
CCC(/C=C1\CCn2c1nc(=O)c1ccc(Cl)cc12)CC,SMARCA2,"thermal stability, DSF",,100 µM,ΔTm,-2.09 °C
Cc1ccc(Nc2nccc(N(C)c3ccc4c(C)n(C)nc4c3)n2)cc1S(N)(=O)=O,"Tyrosine-protein kinase Blk (Blk, Mus musculus, UniProt P16277)","enzyme activity, inhibitor",,0.3 µM,inhibition,9%
CCC(/C=C1\CCn2c1nc(=O)c1cc(O)ccc12)CC,SMARCA2,"thermal stability, DSF",,100 µM,ΔTm,-0.28 °C
Cc1ncsc1-c1ccc(CNC(=O)[C@@H]2C[C@@H](O)CN2C(=O)[C@@H](NC(=O)C2(F)CC2)C(C)(C)C)c(OCCOCCOCCN2CCN(c3cc(-c4ccccc4O)nnc3N)CC2)c1,SMARCA2,"protein level, degrader",MV4-11,,Dmax,~65%
